Assay results from different studies.
Compare with care: the assays were run in different laboratories.
Matrix: plasma

For O=C(O)/C=C/c1ccc(O)c(O)c1, the MRT was 0.69 h (HPLC; Wistar rat; oral).
For CCc1cc(OC)c2nccc(N3CCc4c(cc(Cn5ccnc5)cc4-c4cn(C)nc4C(F)(F)F)C3=O)c2c1, the MRT(0-inf) was 1 h (male Sprague-Dawley rat; intravenous; 3 mg/kg).
For O=C(Nc1cc(F)c(F)c(F)c1)c1ccc(F)c(S(=O)(=O)NCc2cccc(B(O)O)c2)c1, the MRT(0-t) was 0.73 h (male Sprague-Dawley rat; intravenous; 2 mg/kg).
For CNCc1cc(-c2ccccc2F)n(S(=O)(=O)c2cccnc2)c1, the MRT(0-inf) was 2.47 h (Sprague-Dawley rat; oral; 10 mg/kg).
CCc1cc(C(=O)NC)c2nccc(N3CCc4c(cc(Cn5ccnc5)cc4-c4cn(C)nc4C(F)(F)F)C3=O)c2c1 has an MRT(0-inf) of 10.6 h (male Sprague-Dawley rat; oral; 100 mg/kg).
Cc1nc(Nc2ncc(C(=O)Nc3c(C)cccc3Cl)s2)cc(N2CCN(CCO)CC2)n1 gave an MRT of 3.78 h (female Sprague-Dawley rat; intravenous; 5 mg/kg).
For C#Cc1cccc(Nc2ncnc3cc(OCCOC)c(OCCOC)cc23)c1, the MRT(0-t) was 5.07 h (male Sprague-Dawley rat; oral; 12 mg/kg; single dose).
COc1nc(-c2cc(C)c(N[C@@H](C)c3cc(F)cc(F)c3)nn2)ccc1-n1cnc(C)c1 has an MRT(0-t) of 3.28 h (male Sprague-Dawley rat; intravenous; 1 mg/kg; single dose).
CCOC(=O)[C@@]12C[C@@H]1[C@@H](n1ccc3c(NC)nc(C#Cc4ccc(Cl)s4)nc31)[C@H](O)[C@@H]2O gave an MRT(0-t) of 2.44 h (male Sprague-Dawley rat; oral; 3 mg/kg).
For N#Cc1ccc(Nc2nc(N)cc(Oc3c(F)cc(-c4ccc(C#N)cc4)cc3F)n2)cc1, the MRT(0-inf) was 6.48 h (Sprague-Dawley rat; oral; 5 mg/kg).
Oc1c(Br)cc(Cl)c2cccnc12 gave an MRT of 6.8 h (Sprague-Dawley rat; oral; 20 mg/kg).
CCc1nc(C(N)=O)c(Nc2ccc(N3CCC(N4CCN(C)CC4)CC3)c(OC)c2)nc1NC1CCOCC1 has an MRT(0-t) of 19.5 h (male Sprague-Dawley rat; oral; 10 mg/kg).
